# Compounds with a hit are over-represented: about 5.8% of the library has one in this group of screens.
# 14-3-3 Bad PPI: disrupts binding of bovine 14-3-3 zeta to phospho-Bad peptide; 220,000 tested, 0.71% active; inhibition, % at 21.7 µM; TR-FRET 14-3-3zeta/Dy647-pBad peptide displacement, 1 h;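 active = inhibition above about 70%, limit read from the data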;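 also: 0% = full 14-3-3 plus peptide FRET controls and 100% = background without 14-3-3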
# ROMK primary: human ROMK K+ channel modulation, primary screen; Tet-inducible ROMK, thallium flux fluorescence; actives lie on both sides; 130,000 tested, 2% active; B-score at 10 µM; AID 1918; P48048;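 active = signal ratio slope over the read window, or its plate-corrected B-score, at least 3 SD from the plate mean, either direction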;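 also: B-score of the F/F0 ratio slope over 7 to 12 s after thallium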
# Cl transport mod: modulators of human KCC2 chloride dependent transport; KCC2 cells, thallium flux FluoZin-2 fluorescence; Q9H2X9; B-score of Tl+ flux slope (higher = more flux/activation; lower = inhibition) at 10 µM; 190,000 tested, 2.2% active;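 active = thallium flux slope and its plate-corrected score both differing from the plate sample mean at a set confidence after two filtering rounds, in either direction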;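 also: slope of fluorescence scaled to starting intensity during 10 to 20 s after thallium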
# Target sequence (Q9H2X9 whole entry, looked up): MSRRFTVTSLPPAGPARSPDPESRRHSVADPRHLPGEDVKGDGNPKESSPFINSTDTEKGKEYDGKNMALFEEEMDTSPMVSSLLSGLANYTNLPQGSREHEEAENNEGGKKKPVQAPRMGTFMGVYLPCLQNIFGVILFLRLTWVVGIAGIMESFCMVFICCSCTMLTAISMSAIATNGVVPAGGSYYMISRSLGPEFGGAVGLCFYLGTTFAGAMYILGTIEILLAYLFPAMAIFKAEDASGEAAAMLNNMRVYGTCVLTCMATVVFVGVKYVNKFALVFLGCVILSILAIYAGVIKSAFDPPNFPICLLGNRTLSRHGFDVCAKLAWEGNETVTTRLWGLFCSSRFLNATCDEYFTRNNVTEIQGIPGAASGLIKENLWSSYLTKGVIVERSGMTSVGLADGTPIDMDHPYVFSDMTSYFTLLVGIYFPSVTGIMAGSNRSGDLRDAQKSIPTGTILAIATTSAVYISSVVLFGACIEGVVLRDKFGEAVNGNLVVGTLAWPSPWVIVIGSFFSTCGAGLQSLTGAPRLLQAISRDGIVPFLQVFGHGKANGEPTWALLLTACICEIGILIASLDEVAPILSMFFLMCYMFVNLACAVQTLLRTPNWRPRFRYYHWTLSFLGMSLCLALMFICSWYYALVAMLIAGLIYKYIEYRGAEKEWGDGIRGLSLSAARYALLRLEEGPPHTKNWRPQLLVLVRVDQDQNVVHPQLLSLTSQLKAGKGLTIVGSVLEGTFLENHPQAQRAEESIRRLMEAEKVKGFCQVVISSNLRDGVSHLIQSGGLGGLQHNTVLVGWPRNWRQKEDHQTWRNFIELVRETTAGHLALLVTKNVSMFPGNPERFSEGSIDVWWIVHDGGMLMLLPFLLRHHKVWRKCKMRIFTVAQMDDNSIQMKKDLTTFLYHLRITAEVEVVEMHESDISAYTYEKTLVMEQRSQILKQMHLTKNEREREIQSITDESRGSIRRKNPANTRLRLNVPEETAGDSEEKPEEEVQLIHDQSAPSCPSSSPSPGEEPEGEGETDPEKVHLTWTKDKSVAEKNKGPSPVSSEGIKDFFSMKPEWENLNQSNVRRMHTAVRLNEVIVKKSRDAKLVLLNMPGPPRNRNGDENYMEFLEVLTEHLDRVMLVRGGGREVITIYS
# NCF1 inh: inhibitors of human p47phox binding; P14598; p47phox/p22phox peptide binding, fluorescence polarization, 2 h; inhibition, % at 24.7 µM; 220,000 tested, 0.53% active; AID 1274;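 active = inhibition above about 30%, limit read from the data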;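 also: 0% = p47phox with labelled peptide and 100% = labelled peptide alone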
# RBBP9 inhibitor: blocks human serine hydrolase RBBP9. inhibition, % at 7.94 µM. recombinant RBBP9, FP-Rh probe fluorescence polarization. 220,000 tested, 0.2% active. O75884;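 active = inhibition above the campaign mean of all tested compounds plus 3 SD, cut at about 14% in these data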;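 also: plate controls were DMSO wells with RBBP9 for no effect and wells lacking RBBP9 protein for full effect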
#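 system = RBBP9 protein | input = RBBP9 at 2.5 µM in dispensed solution, before mixing | measured by = fluorescence polarization (mP), excitation 525 nm, emission 598 nm | incubation = enzyme-compound preincubation 30 min, then probe labeling 45 min, 25 °C | buffer or medium = Tris-NaCl-Pluronic buffer, pH 8.0 | compound = single dose 7.94 µM | also added = FP-Rh probe, 375 nM dispensing solution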
# WT yeast gro inh: growth inhibition of WT yeast, mitochondrial fusion screen | AID 1362 | 190,000 tested, 2.1% active | mitochondrial fusion phenotypic screen, WT strain | inhibition, % at 10 µM; in the data active = inhibition above about 58%; tested in S. cerevisiae
# * marks the source's active call; other numbers are inactive results; · = no result given; [ ] = remark or other dose.
SMILES,14-3-3 Bad PPI,ROMK primary,Cl transport mod,NCF1 inh,RBBP9 inhibitor,WT yeast gro inh
S=c1[nH]cnc2sc(Nc3ccccc3)nc12,-10,·,-0.15,-6,-8,·
NC(=O)c1snnc1-c1ccccc1,-8,·,1.6,-5,-3,·
C[C@H]1CC[C@H]2C(=O)N3[C@H](c4ccccc4Br)[C@@H](C)CC[C@H]3C(=O)N2[C@@H]1c1ccccc1Br,-3,-4.3*,4.4*,-11,-13,70*
N#Cc1cc(NC(=O)c2ccc(F)cc2)c(=O)n2c1[nH]c1ccccc12,-5,-0.012,-2.6,-50,-6,-5
CCn1c(N)[n+](CC(=O)Nc2ccc(SC(F)F)cc2)c2ccccc21,0,·,0.77,-12,-2,·
CCOC(=O)C1CCCN(c2nc3ccccc3nc2C(C#N)C(=O)OCCOC)C1 (centres undefined),-7,-1.7,0.083,4,-7,-23
COc1ccc(Cl)cc1C(=O)NNC(=O)CN1C(=O)C2CC=CCC2C1=O (centres undefined),-13,1.7,0.038,0,-11,-6
CCC(CC)C(=O)c1c[nH]c(C(=O)NCc2ccco2)c1,-33,·,-0.4,-7,-1,61*
N#C/C(=C\c1c(N2CCC(C(N)=O)CC2)nc2ccccn2c1=O)S(=O)(=O)c1ccc(Cl)cc1,-13,·,-0.75,-8,-11,·
CSc1cccc(NC(=O)C2CCCN(S(=O)(=O)c3ccc(F)cc3)C2)c1 (centres undefined),-10,-0.012,-0.58,-18,-8,6
C/C(=N\Nc1ccccn1)c1ccc(C(C)C)cc1,-9,-0.27,0.49,-1,0,76*
COC(=O)c1c(NC(=O)c2nc3nc(C)cc(C(F)F)n3n2)sc2c1CCC2,15,-0.13,·,19,-10,60*
COCCNC(=S)N(CCc1c(C)[nH]c2ccc(Cl)cc12)Cc1cccs1,-27,0.59,0.72,-9,-1,74*
Cc1cc(C=NCCCO)c(C)n1-c1cc(Cl)ccc1Cl,10,·,-0.32,1,-11,-4
COc1cc(NC(=S)NCCC(c2ccccc2)c2ccccc2)cc(OC)c1,-4,0.19,-0.32,-27,-18,66*
Cc1ncccc1C(=O)N1CCCC(CNC(=O)C2(c3ccc(Cl)cc3)CC2)C1 (centres undefined),-9,0.31,-0.73,-4,-8,3
Cc1cc(C)c(C(=O)Nc2ccc(Br)c(C(F)(F)F)c2)c(C)c1,-7,-0.0077,-0.16,0,-15,81*
Cc1ccccc1Nc1c(-c2ccccn2)nc2ccccn12,-29,-1.1,-0.85,5,-2,64*
COc1cccc(Nc2nc(NCCO)c3ccccc3n2)c1,44,-0.68,-1.2,-9,-3,60*
CCOC(=O)C(=NC1CCS(=O)(=O)C1)NNc1ccc(Br)cc1 (centres undefined),-8,-1.9,-0.18,-5,-6,59*
COc1cc2c(cc1NC(=O)CSc1nc3ccccc3[nH]1)oc1ccccc12,4,·,0.8,-12,-32,64*
Cc1c(Cl)cccc1NC(=O)c1nc(C)n(-c2cc(OC(C)C)c(Cl)cc2Cl)n1,3,·,-0.92,-11,1,75*
O=C(CSc1nnc(COc2ccccc2Cl)o1)NC(=O)NCc1ccco1,-1,·,-1.9,-11,-10,·
Cc1cc(C)c2c(=O)[nH]c(SCC(=O)c3ccc(F)c(C)c3)nc2n1,46,-0.11,0.006,38*,-2,-2
CCN(C(=S)Nc1ccc(Oc2ccccc2)cc1)c1ccccc1,-14,·,-0.49,2,4,-5
SMILES,14-3-3 Bad PPI,ROMK primary,Cl transport mod,NCF1 inh,RBBP9 inhibitor,WT yeast gro inh
Cc1ccc(C(=O)N2CCN(c3ccccc3F)CC2)cc1S(=O)(=O)N1CCOCC1,-5,0.86,-0.56,-9,0,9
Cc1nnc(SCC(=O)c2ccc(Cl)cc2)n(N)c1=O,-11,0.0047,0.69,-5,18*,15
COc1ccc(-c2nc3n(c(=O)c2C#N)CCCS3)cc1,3,-0.28,0.039,-16,-3,75*
N#Cc1nc(-c2ccc(OCc3ccccc3)cc2)oc1NCc1cccnc1,-4,-0.82,·,-13,-2,8
Cc1ccccc1C(=O)N/N=C/c1ccc([N+](=O)[O-])s1,6,·,5.2*,-12,-12,12
Cc1cccc(N=Nc2c(C)c(C#N)c(O)[nH]c2=O)c1,-9,-0.19,·,79*,-4,0
c1ccc(Nc2scc(-c3ccccc3)[n+]2Cc2ccco2)cc1,-17,-1.1,-0.68,-20,-3,67*
CN(C)CCNC(=O)/C(=C/c1ccc(-c2ccc(Cl)cc2Cl)o1)NC(=O)c1ccccc1,-22,·,0.18,32*,-10,53
CN(C)CCCN(C(=O)c1ccc2c(c1)CCCC2)c1nc2ccc(F)cc2s1,0,·,-0.0019,-13,-6,87*
CC(/C=N/n1c(COc2ccccc2)n[nH]c1=S)=C\c1ccccc1,-8,·,7.8*,1,-8,75*

# Screening data as filed in PubChem.
